Data reported in ChEMBL document CHEMBL3244147 (J Med Chem, 1978).
Activity calls are given as the source filed them. The calls are words filed in the database; no cut-off is given here. Where a SMILES comes first, the peptide text is derived from it. The star is where a group is joined. NH(4-N(CH2CH2Cl)2-phenyl) = ClCCN(CCCl)c1ccc(N*)cc1; Cbz = O=C(OCc1ccccc1)*

Experiments:
Liver [1] = experiment: Prodrug conversion in guinea pig liver homogenate assessed as release of labelled carbobenzyloxy-L-pro-lyl-L-leucine; type: ADME, tissue-based, Cavia porcellus
Liver [2] = experiment: Prodrug conversion in rat liver homogenate assessed as cleavage of labelled compound; type: ADME, tissue-based
[3] = Prodrug conversion in pig liver homogenate assessed as cleavage of labelled compound; type: ADME, tissue-based, Sus scrofa
[4] = Prodrug conversion in pig liver homogenate assessed as release of labelled carbobenzyloxy-L-pro-lyl-L-leucine; type: ADME, tissue-based, Sus scrofa
Liver [5] = experiment: Prodrug conversion in mouse liver homogenate assessed as release of labelled carbobenzyloxy-L-pro-lyl-L-leucine; type: ADME, tissue-based
Liver [6] = experiment: Prodrug conversion in rat liver homogenate assessed as release of labelled carbobenzyloxy-L-pro-lyl-L-leucine; type: ADME, tissue-based
[7] = Drug metabolism assessed as bacterial collagenase-mediated compound disappearance after 24 hrs by TLC autoradiography; type: ADME
In short: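 14C-labelled substrate at 2 mg/mL in dimethyl sulfoxide. 0.3 mL of it was mixed with 0.95 mL of pH 7.3 barbiturate/acetate/NaCl buffer containing calcium acetate, actidione and DMSO; the reaction mixture was 28% DMSO. The buffer held 5 mg bacterial collagenase (375 units/mg). Controls had no enzyme, trypsin or bovine serum albumin. Products were followed by TLC autoradiography.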

Liver [8] = experiment: Prodrug conversion in guinea pig liver homogenate assessed as cleavage of labelled compound; type: ADME, tissue-based, Cavia porcellus
Sarcoma-180 [9] = experiment: Drug metabolism assessed as mouse Sarcoma 180 homogenate-mediated compound disappearance after 24 hrs by TLC autoradiography; type: ADME; conditions: sarcoma-180, 24 h
In short: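 S-180 tumour tissue (0.85 g) was homogenised in cold pH 7.3 calcium acetate/DMSO buffer containing actidione, then spun at 5000 rpm for 10 min. The supernatant replaced enzyme in the collagenase-type assay with 14C-labelled substrate (2 mg/mL in DMSO) in 28% DMSO reaction mixture. Disappearance and products were read by TLC autoradiography.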

Liver [10] = experiment: Prodrug conversion in mouse liver homogenate assessed as cleavage of labelled compound; type: ADME, tissue-based
[11] = Toxicity in ip dosed CF1 mouse after 14 days of injection; type: organism-based; conditions: in vivo
In short: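 Female Carworth Farms mice, 16-20 g. Compound was suspended in 1% aqueous methylcellulose (ultrasonicated if insoluble) and diluted to doses of 4-324 mg/kg, given as 0.45 mL per mouse by a single intraperitoneal injection. Five mice per dose; survivors were counted at 14 days. LD50 is expressed in μmol/kg.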

Sarcoma-180 [12] = experiment: Antitumor activity against mouse Sarcoma 180 at 10 to 50% of LD50; type: functional
In short: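 Mice carrying well-advanced Sarcoma-180 tumours received a single intraperitoneal dose.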

Question: What does the source list for CC(C)C[C@H](NC(=O)[C@@H]1CCCN1C(=O)O[14CH2]c1ccccc1)C(=O)NCC(=O)N1CCC[C@H]1C(=O)NCC(=O)Nc1ccc(N(CCCl)CCCl)cc1?
Answer: Drug metabolism (Liver [1]): metabolite_detected; Drug metabolism (Liver [2]): metabolite_detected; Drug metabolism [3]: metabolite_detected; Drug metabolism [4]: metabolite_detected; Drug metabolism (Liver [5]): metabolite_detected; Drug metabolism (Liver [6]): metabolite_detected; Drug metabolism [7]: metabolite_detected; Drug metabolism (Liver [8]): metabolite_detected; Drug metabolism (Sarcoma-180 [9]): metabolite_detected; Drug metabolism (Liver [10]): metabolite_detected

Question: Which LD50 at 336 h [11] does the source give for NCC(=O)N1CCC[C@H]1C(=O)NCC(=O)Nc1ccc(N(CCCl)CCCl)cc1.O=C(O)C(F)(F)F here?
Answer: Its LD50 at 336 h is 19.7 µmol/kg.

Question: Which LD50 at 336 h [11] does the source give for CC(C)C[C@H](NC(=O)[C@@H]1CCCN1C(=O)[C@@H](CCCCNC(=O)OC(C)(C)C)NC(=O)OC(C)(C)C)C(=O)NCC(=O)N1CCC[C@H]1C(=O)NCC(=O)Nc1ccc(N(CCCl)CCCl)cc1 here?
Answer: The LD50 at 336 h was 100 µmol/kg.

Question: With CC(C)C[C@H](NC(=O)[C@@H]1CCCN1C(=O)[C@H](N)Cc1ccccc1)C(=O)NCC(=O)N1CCC[C@H]1C(=O)NCC(=O)Nc1ccc(N(CCCl)CCCl)cc1.O=C(O)C(F)(F)F as the compound, how does the LD50 at 336 h [11] read?
Answer: Its LD50 at 336 h is 106 µmol/kg.

Question: For CC(C)C[C@H](N)C(=O)NCC(=O)N1CCC[C@H]1C(=O)NCC(=O)Nc1ccc(N(CCCl)CCCl)cc1.O=C(O)C(F)(F)F (H-LGPG-{NH(4-N(CH2CH2Cl)2-phenyl)}), which LD50 at 336 h [11] is on record?
Answer: The LD50 at 336 h was 10.4 µmol/kg.

Question: With CC(C)C[C@H](NC(=O)[C@@H]1CCCN1C(=O)OCc1ccccc1)C(=O)NCC(=O)N1CCC[C@H]1C(=O)NCC(=O)Nc1ccc(N(CCCl)CCCl)cc1 (Cbz-PLGPG-{NH(4-N(CH2CH2Cl)2-phenyl)}) as the compound, how does the LD50 at 336 h [11] read?
Answer: The LD50 at 336 h was 123 µmol/kg.

Question: What about the Activity (Sarcoma-180 [12]) of the same compound?
Answer: The Activity was “inactive”.

Question: For CC(C)C[C@H](NC(=O)[C@@H]1CCCN1C(=O)[C@H](N)CCCCN)C(=O)NCC(=O)N1CCC[C@H]1C(=O)NCC(=O)Nc1ccc(N(CCCl)CCCl)cc1.O=C(O)C(F)(F)F, which LD50 at 336 h [11] is on record?
Answer: Its LD50 at 336 h is 78 µmol/kg.

Question: What about the Activity (Sarcoma-180 [12]) of the same compound?
Answer: The Activity was “inactive”.

Question: With O=C(CNC(=O)[C@@H]1CCCN1C(=O)OCc1ccccc1)Nc1ccc(N(CCCl)CCCl)cc1 as the compound, how does the LD50 at 336 h [11] read?
Answer: Its LD50 at 336 h is 119 µmol/kg.

Question: With CC(C)C[C@H](NC(=O)[C@@H]1CCCN1C(=O)[C@@H](C)NC(=O)OC(C)(C)C)C(=O)NCC(=O)N1CCC[C@H]1C(=O)NCC(=O)Nc1ccc(N(CCCl)CCCl)cc1 as the compound, how does the LD50 at 336 h [11] read?
Answer: Its LD50 at 336 h is 94.5 µmol/kg.

Question: With CC(C)C[C@H](NC(=O)[C@@H]1CCCN1C(=O)[C@@H](Cc1ccccc1)NC(=O)OC(C)(C)C)C(=O)NCC(=O)N1CCC[C@H]1C(=O)NCC(=O)Nc1ccc(N(CCCl)CCCl)cc1 as the compound, how does the LD50 at 336 h [11] read?
Answer: Its LD50 at 336 h is 105 µmol/kg.
